pIC50: −log10 of the molar value. Converted amounts (≈) assume the structure as drawn. The source made the active and inactive calls. No cut-off for these calls is given here.

Series [1] relates to DNA. The experiment in a line: Induction of DNA cross-linking activity in human CLL-derived lymphocytes assessed as increase in gammaH2AX formation at 5 to 20 uM after 24 hrs by flow cytometry. It counts as functional, cell-based. The method, boiled down: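 Primary CLL lymphocytes from 5 patients were treated at 5-20 µM for 24 h. γH2AX was quantified by flow cytometry.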
In general terms: In flow cytometry, cells or beads pass a laser one at a time.

Series [2] concerns dsDNA. Kind of series: Induction of DNA-interstanded-cross-link formation in [32P]-labeled 49-mer duplex DNA (unknown origin) at 1 mM in absence of H2O2 after 16 hrs by PAGE relative to control. It counts as functional. The essentials:
(§1)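 A 32P-labelled 49-mer, annealed with 1.5 equiv complement (65 °C for 3 min in 10 mM potassium phosphate pH 7, 100 mM NaCl, then slow cooling), was used at 1.0 µM before final dilution. Duplex was mixed with compound (final 1 mM), NaCl and potassium phosphate pH 8, with or without H2O2. Incubation 16 h at room temperature, formamide quench, then 20% denaturing PAGE.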

The nature of series [3]: Solubility of the compound in PBS buffer at 10 mM at pH 7.4 by UV-based analysis. The class given is physicochemical. The essentials:
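Compound (10 mM DMSO stock) was diluted into pH 7.4 buffer (ethanolamine/KH2PO4/potassium acetate/KCl) to a final 5% DMSO. After sonication and 18 h agitation the mixture was filtered and scanned by UV at 230-800 nm. Solubility was calculated from calibration plots made in 20% acetonitrile buffer, in quadruplicate, with solubility standards on each plate.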

Series [4] relates to MDA-MB-468. The experiment in a line: Growth inhibition of human MDA-MB-468 cells after 48 hrs by […]. As to conditions: MDA-MB-468, 48 h. It counts as functional, cell-based. For orientation: In fluorescence polarisation assays a small probe gives low polarisation when free and higher when bound to something large.
Series [5] has as its system dsDNA. Kind of series: Induction of DNA-interstanded-cross-link formation in [32P]-labeled 49-mer duplex DNA (unknown origin) at 1 mM in presence of H2O2 after 16 hrs by PAGE relative to control. The class given is functional. The method, boiled down: as §1
Series [6] deals with Panel NCI-60 (60 carcinoma cell lines). The experiment in a line: Growth inhibition of human NCI60 cells at 10 uM after 48 hrs by SRB assay relative to control. The class given is functional, cell-based. The essentials:
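NCI-60 one-dose screen: cells exposed to 10 µM for 48 h at 37 °C, 5% CO2, 100% humidity. Percent growth is given relative to the no-drug control and the time-zero cell count.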

A short description of series [7]: Drug level in DMSO-d6/PBS buffer treated with 4-(bis(2-chloroethyl)amino)phenylboronic acid assessed as compound formation after 10 days in presence of GSH by IT-TOF mass analysis. The class given is physicochemical. Particulars: 240 h.
Series [8] is described as follows: Drug level in DMSO-d6/PBS buffer treated with (3-(((2-Amino-3-methoxy-3-oxopropyl)thio)methyl)-4-(bis(2-chloroethyl)amino)phenyl)boronic Acid assessed as compound formation after 10 days in presence of GSH by IT-TOF mass analysis. The class given is physicochemical. Particulars: 240 h.
The nature of series [9]: Drug metabolism in DMSO-d6/PBS buffer assessed as 2-((2-chloroethyl)(4-(4,4,5,5-tetramethyl-1,3,2-dioxaborolan-2-yl)phenyl)amino)ethanol formation after 10 days in presence of GSH by IT-TOF mass analysis.
A short description of series [10]: Drug metabolism in PBS buffer assessed as 4-(bis(2-chloroethyl)amino)phenylboronic acid formation at pH 6 to 7 after 48 hrs.
A short description of series [11]: Drug metabolism in DMSO-d6/PBS buffer assessed as 4-(bis(2-chloroethyl)amino)phenylboronic acid formation after 10 days in presence of GSH by IT-TOF mass analysis.
The subject of a further series is SR. The experiment in a line: Growth inhibition of human SR cells after 48 hrs by SRB assay. The class given is functional. The essentials: (§2)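 NCI-60 five-dose screen at 100 µM, 10 µM, 1 µM, 100 nM and 10 nM. Incubation 48 h at 37 °C, 5% CO2, 100% humidity. Growth was expressed relative to the no-drug control and to the time-zero cell number, and GI50 was derived from these values.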
(Sulforhodamine B stains cellular protein and so reports cell mass.)

The test system of series [12] is MDA-MB-468. Kind of series: Growth inhibition of human MDA-MB-468 cells after 48 hrs by SRB assay. The class given is functional. Particulars: MDA-MB-468, 48 h. The essentials: as §2
For the next series, the system named is Lymphocyte. The experiment in a line: Induction of apoptosis in human lymphocytes at 10 uM after 24 hrs by Annexin V-FITC/propidium iodide-staining based flow cytometry. The class given is cell-based. The essentials:
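Normal PBMCs from 3 donors were isolated on Ficoll and treated at 10 µM. Apoptosis was measured by annexin V-FITC/PI flow cytometry against time-matched untreated controls.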

The test system of series [13] is DNA. Kind of series: Induction of DNA cross-linking activity in human CLL-derived lymphocytes assessed as increase in gammaH2AX formation at 1 uM after 24 hrs by flow cytometry. It counts as functional, cell-based. The method, boiled down:
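Primary CLL lymphocytes from 3 patients were treated for 24 h at 10 µM or 1 µM, depending on compound. H2AX phosphorylation (% γH2AX) was measured by flow cytometry.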

Series [14] is described as follows: Drug level in DMSO-d6/PBS buffer treated with N,N-bis(2-chloroethyl)-4-(4,4,5,5-tetramethyl-1,3,2-dioxaborolan-2-yl)aniline assessed as compound formation after 10 days in presence of GSH by IT-TOF mass analysis. The class given is physicochemical. Particulars: 240 h.
The next series deals with IGROV-1. Kind of series: Growth inhibition of human IGROV1 cells after 48 hrs by SRB assay. The class given is functional. As to conditions: IGROV-1, 48 h. The essentials: as §2
A further series concerns SNB-75. Kind of series: Growth inhibition of human SNB75 cells after 48 hrs by SRB assay. The class given is functional. As to conditions: SNB-75, 48 h. The method, boiled down: as §2
The next series concerns RPMI-8226. Kind of series: Growth inhibition of human RPMI8226 cells after 48 hrs by SRB assay. Particulars: RPMI-8226, 48 h. It counts as functional. The essentials:
as §2

The test system of a further series is SK-OV-3. The experiment in a line: Growth inhibition of human SKOV3 cells after 48 hrs by SRB assay. Particulars: SK-OV-3, 48 h. The class given is functional. The method, boiled down: as §2
A further series has as its system CCRF-CEM. Kind of series: Growth inhibition of human CCRF-CEM cells after 48 hrs by SRB assay. It counts as functional. The method, boiled down: as §2
The next series has as its system MOLT-4. Kind of series: Growth inhibition of human MOLT4 cells after 48 hrs by SRB assay. Particulars: MOLT-4, 48 h. The class given is functional. The method, boiled down:
as §2

Another series relates to HOP-92. The experiment in a line: Growth inhibition of human HOP92 cells after 48 hrs by SRB assay. The class given is functional. Particulars: HOP-92, 48 h. The method, boiled down:
as §2

In a further series the test system is MCF7. Kind of series: Growth inhibition of human MCF7 cells after 48 hrs by SRB assay. The class given is functional. As to conditions: MCF7, 48 h. The essentials: as §2
A further series has as its system Malme-3M. Kind of series: Growth inhibition of human MALME-3M cells after 48 hrs by SRB assay. It counts as functional. The method, boiled down:
as §2

In a further series the test system is HT-29. The experiment in a line: Growth inhibition of human HT-29 cells after 48 hrs by SRB assay. It counts as functional. As to conditions: HT-29, 48 h. The method, boiled down:
as §2

The test system of another series is K562. The experiment in a line: Growth inhibition of human K562 cells after 48 hrs by SRB assay. It counts as functional. As to conditions: K562, 48 h. The method, boiled down:
as §2

Turning to `CC1(C)OB(c2ccc(CO)cc2)OC1(C)C`, the result in the series on DNA [1] was inactive.
Consider `CC1(C)OB(c2ccc(N(CCCl)CCCl)c([N+](=O)[O-])c2)OC1(C)C`, for which the Activity in the series on dsDNA [2] is 1.5 to 15%; in the series with dsDNA [5] it was less than 9%. Moreover, the solubility (in general, the dissolved amount per volume that the medium holds) in series [3] stood at 380 µM (≈ 148 µg/mL). In addition, in the series on MDA-MB-468 [4], the pIC50 (usually the negative decadic logarithm of the IC50, by convention in mol/L) was 4.03. In addition, in [6], the “growth inhibition (GI)” value is “inactive”.
On to `OCCN(CCCl)c1ccc(B(O)O)cc1`, for which the Drug uptake entry in series [7] was “Active”.
Consider `CCCCOC(=O)C(NC(=O)OC(C)(C)C)c1cn(Cc2cc(B3OC(C)(C)C(C)(C)O3)ccc2N(CCCl)CCCl)c2ccccc12` (centres undefined), for which the Activity in the series on dsDNA [2] was less than 5%. Moreover, in series [6], the “growth inhibition (GI)” value was “inactive”.
Regarding `COC(=O)C1CSCc2cc(B(O)O)ccc2N(CCO)CCN1` (centres undefined), the Drug uptake entry in series [8] is reported as “Active”.
In the case of `O=C(O)CCCc1ccc(N(CCCl)CCCl)cc1` [CHLORAMBUCIL], the Activity with dsDNA [2] was found to be 5.7%. For the same molecule, the pIC50 in the series on MDA-MB-468 [4] is 4.46.
As to `CC1(C)OB(c2ccc(N(CCCl)CCCl)cc2)OC1(C)C`, the figures for the Activity in the series with dsDNA [2] and with dsDNA [5] were 1.5 to 15% and less than 65%, respectively. Also, the Drug metabolism result in [9], in [10] and in series [11] was “Metabolite detected” each time. Besides, the solubility in [3] turned out to be 167 µM (≈ 57.5 µg/mL). In addition, the pIC50 in the series on MDA-MB-468 [4] was 4.61. For the same molecule, the GI50 – broadly, the concentration that inhibits growth by half – with SR was 0.63 µM; with MDA-MB-468 [12], 1.6 µM.
`N[C@H](CSCc1cc(B(O)O)ccc1N(CCO)CCCl)C(=O)O`: the Drug uptake entry in [8] was “Active”.
As for `COC(=O)C(CSCc1cc(B2OC(C)(C)C(C)(C)O2)ccc1N(CCCl)CCCl)NC(=O)OC(C)(C)C` (centres undefined), in the series on dsDNA [2], the Activity is less than 5%. In addition, in series [6], the “growth inhibition (GI)” value was “inactive”.
On to `COc1cc(N(CCCl)CCCl)ccc1B1OC(C)(C)C(C)(C)O1`, for which the Activity in the series on dsDNA [2] was 8%; with Lymphocyte it was “Non-Toxic”; in the series with dsDNA [5] it was less than 65%. This molecule also yielded a solubility in series [3] of 50 µM (≈ 18.7 µg/mL). Also, the pIC50 in the series with MDA-MB-468 [4] is 4.46. Besides, the result in the series with DNA [13] was Active.
In the case of `COC(=O)C1CSCc2cc(B(O)O)ccc2N(CCCl)CCN1` (centres undefined), in [8], the Drug uptake entry is given as “Active”.
For `CC1(C)OB(c2ccc(N(CCO)CCCl)cc2)OC1(C)C`, the Drug uptake result in [14] is recorded as “Active”.
As to `Cc1cc(N(CCCl)CCCl)ccc1B1OC(C)(C)C(C)(C)O1`, the Activity in the series with dsDNA [2] is 1.5 to 15%; with dsDNA [5], less than 65%. The GI50 in the series on IGROV-1 worked out at 16.1 µM; in the series on SNB-75 it was 10.1 µM; with RPMI-8226, 12 µM; in the series on SK-OV-3, 4.62 µM; in the series with CCRF-CEM it was 2.9 µM; with MOLT-4, 2.6 µM. The GI50 turned out to be 13.3 µM in the series on HOP-92; 0.49 µM in the series on SR; 3.86 µM with MCF7; 13.6 µM with Malme-3M; 7.88 µM with MDA-MB-468 [12]; 14.7 µM in the series with HT-29. In addition, it took 5.48 µM to inhibit growth with K562 by half (GI50). This molecule had a solubility in series [3] of 24 µM (≈ 8.59 µg/mL). Further, the negative-log IC50 (pIC50) with MDA-MB-468 [4] is 4.32.
In turn, `N[C@@H](Cc1ccc(N(CCCl)CCCl)cc1)C(=O)O` [MELPHALAN] showed an Activity in the series with dsDNA [2] of 4.9%. The pIC50 with MDA-MB-468 [4] is 4.31.
As for `N[C@H](Cc1cn(Cc2cc(B(O)O)ccc2N(CCCl)CCCl)c2ccccc12)C(=O)O`, the results for the Activity in the series with dsDNA [2] and in the series on dsDNA [5] were 1.5 to 15% and less than 65%, respectively. In addition, in series [6], the “growth inhibition (GI)” value is “inactive”.

Source of the values: ChEMBL document CHEMBL4382201 (J Med Chem, 2018).
